# Test results: ChEMBL document CHEMBL1126902, “Synthesis, chemical reactivity, and antitumor evaluation of congeners of carmethizole hydrochloride, an experimental "acylated vinylogous carbinolamine" tumor inhibitor” (J Med Chem, 1993)
# Tests used:
# [1] = tested on: P388; assay: Change in tumor cell population in ip implanted P388 Leukemia in mice after administration of compound at 87 mg/kg; assay type: functional, Mus musculus; settings: route intraperitoneal
# How it was run: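 P388 leukemia: ascitic fluid with ca. 5.2×10^6 cells inoculated ip into Portage-CD₂F₁ female mice. Drug given ip on days 1-5, starting 24 h after inoculation, dosed by average body weight. Vehicle was saline plus Tween 80, as a solution or suspension. KE = net log change in viable tumor cells from start to end of treatment.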
# [2] = Percent increase in life span of dying mice tested in vivo at 174 mg/kg against ip implanted LOX amelanotic melanoma in mice (60-day survivors); assay type: functional; settings: Mus musculus, 1440 h, route intraperitoneal
# How it was run: (§1)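 Female CD2F1 mice implanted ip with ascitic fluid carrying ca. 1.7×10^6 LOX amelanotic melanoma cells. Drug given ip on days 1, 5 and 9, starting 24 h after implant, dosed by exact body weight; solutions or suspensions made fresh daily. %ILS is from the median day of death of dying mice versus controls, excluding 60-day survivors.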
# [3] = Change in tumor cell population in ip implanted LOX amelanotic melanoma in mice after administration of compound at 43.5 mg/kg; assay type: functional, Mus musculus; settings: route intraperitoneal
# How it was run: (§2)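 Female CD2F1 mice were implanted ip with ascitic fluid holding ca. 1.7×10^6 LOX cells. Dosing was ip on days 1, 5 and 9, starting 24 h after implantation, by exact body weight, as a solution or suspension in saline plus Tween 80, freshly prepared daily. KE is the net log change in viable tumor cells from start to end of treatment. Bracketed KE assumes Poisson survival, with 60-day survivors tumor-free.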
# [4] = Change in tumor cell population in ip implanted LOX amelanotic melanoma in mice after administration of compound at 87 mg/kg; assay type: functional, Mus musculus; settings: route intraperitoneal; how it was run: as §2
# [5] = tested on: P388; assay: Percent increase in life span of dying mice tested in vivo at 10.9 mg/kg against ip implanted P388 Leukemia in mice; assay type: functional; settings: Mus musculus, route intraperitoneal
# How it was run: (§3)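 Portage-CD2F1 female mice inoculated ip with ascitic fluid carrying ca. 5.2×10^6 P388 leukemia cells. Drug given ip daily on days 1-5, starting 24 h after inoculation, dosed by average body weight. %ILS is from the median day of death of dying mice versus controls.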
# [6] = tested on: P388; assay: Percent increase in life span of dying mice tested in vivo at 87 mg/kg against ip implanted P388 Leukemia in mice; assay type: functional; settings: Mus musculus, route intraperitoneal
# How it was run: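 Portage-CD2F1 female mice were inoculated ip with ascitic fluid containing ca. 5.2×10^6 P388 leukemia cells. Drug was given ip daily on days 1-5, starting 24 h after inoculation, and dosed by average body weight. %ILS was calculated from the median day of death of dying mice versus controls.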
# [7] = tested on: P388; assay: Change in tumor cell population in ip implanted P388 Leukemia in mice after administration of compound at 21.8 mg/kg; assay type: functional, Mus musculus; settings: route intraperitoneal
# How it was run: (§4)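 Female Portage-CD2F1 mice were inoculated ip with ascitic fluid holding ca. 5.2×10^6 P388 cells. Dosing was ip on days 1-5, starting 24 h after inoculation, by average body weight, as a solution or suspension in saline plus Tween 80. KE is the net log change in viable tumor cell population from start to end of the treatment period.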
# [8] = Change in tumor cell population in ip implanted LOX amelanotic melanoma in mice after administration of compound at 21.75 mg/kg; assay type: functional, Mus musculus; settings: route intraperitoneal; how it was run: as §2
# [9] = Percent increase in life span of dying mice tested in vivo at 21.75 mg/kg against ip implanted LOX amelanotic melanoma in mice (60-day survivors); assay type: functional; settings: Mus musculus, 1440 h, route intraperitoneal; how it was run: as §1
# [10] = Percent increase in life span of dying mice tested in vivo at 43.5 mg/kg against ip implanted LOX amelanotic melanoma in mice (60-day survivors); assay type: functional; settings: Mus musculus, 1440 h, route intraperitoneal; how it was run: as §1
# [11] = tested on: P388; assay: Percent increase in life span of dying mice tested in vivo at 21.8 mg/kg against ip implanted P388 Leukemia in mice; assay type: functional; settings: Mus musculus, route intraperitoneal; how it was run: as §3
# [12] = Percent increase in life span of dying mice tested in vivo at 87 mg/kg against ip implanted LOX amelanotic melanoma in mice (60-day survivors); assay type: functional; settings: Mus musculus, 1440 h, route intraperitoneal
# How it was run: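 Nude CD2F1 female mice were implanted ip with ascitic fluid containing ca. 1.7×10^6 LOX amelanotic melanoma cells. Drug was given ip on days 1, 5 and 9, starting 24 h after implantation, and dosed by exact body weight. Solutions or suspensions were made fresh daily in saline plus Tween 80. %ILS was calculated from the median day of death of dying mice versus controls, excluding 60-day survivors.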
# [13] = tested on: P388; assay: Percent increase in life span of dying mice tested in vivo at 43.5 mg/kg against ip implanted P388 Leukemia in mice; assay type: functional; settings: Mus musculus, route intraperitoneal; how it was run: as §3
# [14] = Change in tumor cell population in ip implanted LOX amelanotic melanoma in mice after administration of compound at 174 mg/kg; assay type: functional, Mus musculus; settings: route intraperitoneal; how it was run: as §2
# [15] = tested on: P388; assay: Change in tumor cell population in ip implanted P388 Leukemia in mice after administration of compound at 43.5 mg/kg; assay type: functional, Mus musculus; settings: route intraperitoneal; how it was run: as §4
# [16] = tested on: P388; assay: Change in tumor cell population in ip implanted P388 Leukemia in mice after administration of compound at 10.9 mg/kg; assay type: functional, Mus musculus; settings: route intraperitoneal; how it was run: as §4
# [17] = Percent increase in life span of dying mice tested in vivo at 26.5 mg/kg against ip implanted LOX amelanotic melanoma in mice (60-day survivors); assay type: functional; settings: Mus musculus, 1440 h, route intraperitoneal; how it was run: as §1
# [18] = Change in tumor cell population in ip implanted LOX amelanotic melanoma in mice after administration of compound at 106 mg/kg; assay type: functional, Mus musculus; settings: route intraperitoneal; how it was run: as §2
# [19] = Change in tumor cell population in ip implanted LOX amelanotic melanoma in mice after administration of compound at 26.5 mg/kg; assay type: functional, Mus musculus; settings: route intraperitoneal; how it was run: as §2
# [20] = Percent increase in life span of dying mice tested in vivo at 212 mg/kg against ip implanted LOX amelanotic melanoma in mice (60-day survivors); assay type: functional; settings: Mus musculus, 1440 h, route intraperitoneal; how it was run: as §1
# [21] = Percent increase in life span of dying mice tested in vivo at 106 mg/kg against ip implanted LOX amelanotic melanoma in mice (60-day survivors); assay type: functional; settings: Mus musculus, 1440 h, route intraperitoneal; how it was run: as §1
# [22] = Change in tumor cell population in ip implanted LOX amelanotic melanoma in mice after administration of compound at 212 mg/kg; assay type: functional, Mus musculus; settings: route intraperitoneal; how it was run: as §2
# [23] = Change in tumor cell population in ip implanted LOX amelanotic melanoma in mice after administration of compound at 53 mg/kg; assay type: functional, Mus musculus; settings: route intraperitoneal; how it was run: as §2
# [24] = Percent increase in life span of dying mice tested in vivo at 53 mg/kg against ip implanted LOX amelanotic melanoma in mice (60-day survivors); assay type: functional; settings: Mus musculus, 1440 h, route intraperitoneal; how it was run: as §1
structure (smiles),measurement,setting,value
CCSc1nc(COC(=O)NC)c(COC(=O)NC)n1C,KE,[1],-4.3
same,ILS at 174 mg/kg,[2],95%
same,KE,[3],-0.5
same,KE,[4],-2.1
same,ILS at 10.9 mg/kg,[5],47%
same,ILS at 87 mg/kg,[6],99%
same,KE,[7],-1.3
same,KE,[8],-0.2
same,ILS at 21.75 mg/kg,[9],44%
same,ILS at 43.5 mg/kg,[10],52%
same,ILS at 21.8 mg/kg,[11],56%
same,ILS at 87 mg/kg,[12],85%
same,ILS at 43.5 mg/kg,[13],64%
same,KE,[14],-2.5
same,KE,[15],-1.9
same,KE,[16],-0.6
CNC(=O)OCc1nc(SC2CCCCO2)n(C)c1COC(=O)NC (centres undefined),ILS at 26.5 mg/kg,[17],11%
same,KE,[18],1
same,KE,[19],1.2
same,ILS at 212 mg/kg,[20],8%
same,ILS at 106 mg/kg,[21],15%
same,KE,[22],1.3
same,KE,[23],1
same,ILS at 53 mg/kg,[24],15%
